Test [1] has as its target MAP kinase p38 (Homo sapiens) (UniProt O15264+Q15759+Q16539+P53778). The test can be described thus: Inhibition of p38 phosphorylation in human HeLa cells at 20 uM after 3 hrs by Western blotting analysis. The test is classed as cell-based. The gist of the method:
(§1)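 HeLa cells exposed to 20 μM compound for 3 h. Lysed in Tris pH 7.4/NaCl/NP-40/deoxycholate/SDS buffer with protease and phosphatase inhibitors, protein by BCA. Then 20 μg protein on 8–10% SDS-PAGE, transferred to nitrocellulose and blocked with 5% milk. Primary antibodies overnight at 4 °C, detection by chemiluminescence. Phospho-ERK1/2, -JNK and -p38 quantified by densitometry (n = 3, ANOVA).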

Test [2] concerns the target c-Jun N-terminal kinase, JNK (Homo sapiens) (UniProt P45983+P53779+P45984). As to the kind of experiment: Inhibition of JNK phosphorylation in human HeLa cells at 20 uM after 3 hrs by Western blotting analysis. The test is classed as cell-based. The gist of the method: as §1
(A western blot detects proteins with antibodies after separation by electrophoresis.)

In test [3] the target is T1, Mitogen-activated protein kinase; ERK1/ERK2 (Homo sapiens) (UniProt P27361+P28482). As to the kind of experiment: Inhibition of ERK1/2 phosphorylation in human HeLa cells at 20 uM after 3 hrs by Western blotting analysis. The test is classed as cell-based. In a few lines:
as §1

Test [4] concerns HeLa. The test can be described thus: Cytotoxicity against human HeLa cells assessed as decrease in cell viability at 50 uM after 48 hrs by WST-8-based colorimetric assay. The test is classed as functional. The gist of the method: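 HeLa cells in 96-well plates given 50 μM compound for 48 h. Viability read with CCK-8: phenol red-free DMEM containing 10% WST-8 added, 1 h at 37 °C, then OD at 450 nm. Computed from the mean of three wells (n = 3, ANOVA).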
(Formazan colour is commonly taken as a measure of viable cells.)

The target in test [5] is T1, Mitogen-activated protein kinase; ERK1/ERK2 (Homo sapiens). The test can be described thus: Inhibition of ERK1/2 phosphorylation in human HeLa cells after 3 hrs by Western blotting analysis. It is filed as cell-based. The gist of the method: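 HeLa cells exposed to compound at indicated concentrations (2.5 to 40 μM range) for 3 h, with PD98059 as positive control. Lysate protein (20 μg) was run on SDS-PAGE and Western blotted for phospho-ERK1/2. Blots were quantified by densitometry (n = 3, ANOVA).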

Molecules are shown by their SMILES. Calls of active or inactive are those of the source. The rule behind the calls is not given here.

T1 sequence (P27361 whole entry, looked up): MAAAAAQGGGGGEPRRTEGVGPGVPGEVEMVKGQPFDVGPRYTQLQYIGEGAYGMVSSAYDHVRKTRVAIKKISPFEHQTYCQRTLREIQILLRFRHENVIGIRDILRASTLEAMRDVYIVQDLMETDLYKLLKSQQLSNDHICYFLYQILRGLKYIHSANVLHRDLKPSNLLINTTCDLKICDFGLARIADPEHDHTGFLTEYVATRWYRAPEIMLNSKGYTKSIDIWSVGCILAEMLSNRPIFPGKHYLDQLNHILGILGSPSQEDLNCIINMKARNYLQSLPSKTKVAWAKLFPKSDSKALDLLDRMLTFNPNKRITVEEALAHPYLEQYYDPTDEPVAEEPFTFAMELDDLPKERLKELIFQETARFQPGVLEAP
T1 sequence (P28482 whole entry, looked up): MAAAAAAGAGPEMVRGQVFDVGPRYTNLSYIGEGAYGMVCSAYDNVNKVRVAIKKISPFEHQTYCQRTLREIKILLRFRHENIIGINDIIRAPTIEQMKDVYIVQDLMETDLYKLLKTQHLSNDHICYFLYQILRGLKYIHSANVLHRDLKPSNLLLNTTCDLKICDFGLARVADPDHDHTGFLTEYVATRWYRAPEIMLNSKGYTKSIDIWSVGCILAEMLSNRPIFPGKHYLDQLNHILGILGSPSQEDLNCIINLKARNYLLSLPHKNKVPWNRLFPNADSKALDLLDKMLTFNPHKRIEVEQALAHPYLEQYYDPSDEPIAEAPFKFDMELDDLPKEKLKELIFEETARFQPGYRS

In the case of `CC(=O)OC[C@]1(C)[C@@H]2/C=C(/C=O)CC/C=C(\C)CC[C@H]21`, the inhibition result in test [1] and in test [2] was “inactive” each time. The inhibition entry in test [3] was “Active”.
Turning to `COc1cccc(-c2cc(=O)c3ccccc3o2)c1N`, the inhibition result in test [3] is “Active”.
`C=C(C)[C@H]1C/C=C(\C)[C@@H](O)CCC2=C[C@H]1OC2=O`: the result in test [4] was Active.
As to `C/C1=C\CCC2=CC(O)(C/C(C)=C/CC1)OC2=O` (racemic), the outcome in test [4] was inactive. Moreover, the inhibition entry in test [1] and in test [2] was “inactive” in each case. The inhibition entry in test [3] is “Active”.
For the molecule `C/C1=C\CC/C(C=O)=C\[C@H]2[C@@H](C[C@H]1O)C2(C)C`, the inhibition result in test [1] and in test [2] was “inactive” in each case. Moreover, the inhibition entry in test [3] is “Active”.
`C=C(C)[C@H]1CC/C(C)=C/CCC2=C[C@H]1OC2=O`: the inhibition entry in test [1] and in test [2] was “inactive” throughout. Moreover, the inhibition result in test [3] was “Active”.
Consider `C/C1=C\CCC2=C[C@H](C/C(C)=C/CC1)OC2=O`, for which the inhibition result in test [5] is “Dose-dependent effect”. The inhibition entry in test [1] and in test [2] was “inactive” in each case.
As to `C[C@@H]1CC(=O)C=C2CC[C@@H]3[C@@H](C3(C)C)[C@]21C`, in test [5], the inhibition entry was “Dose-dependent effect”. The inhibition entry in test [1] and in test [2] was “inactive” throughout.
As to `CC1(C)[C@@H]2CC[C@@]3(C)O[C@@H]3CC/C(C=O)=C\[C@@H]21`, the inhibition result in test [1] and in test [2] was “inactive” in each case. Further, the inhibition entry in test [3] is “Active”.
With `C/C1=C\CC/C(C=O)=C\[C@@H]2[C@@H](CC1)[C@]2(C)CO`, the outcome in test [4] was Active.
For the molecule `C=C(C)[C@H]1CC[C@]2(C)[C@@H]([N+](=O)[O-])CC[C@@]23C(=O)O[C@@H]1[C@@H]3O`, the inhibition result in test [1] and in test [2] was “inactive” each time. Also, the inhibition entry in test [3] is “Active”.
In the case of `COC(=O)[C@]1(C)[C@@H]2/C=C(/C=O)CC/C=C(\C)CC[C@H]21`, the result in test [4] was Active.
For `C/C1=C\CC/C(C=O)=C\[C@@H]2[C@@H](CC1)C2(C)C`, the inhibition entry in test [1] and in test [2] was “inactive” throughout. Besides, in test [3], the inhibition result is “Active”.
Turning to `CC(=O)O[C@H]1/C=C(\C=O)CC/C=C(\C)CC/C=C(\C)C1`, in test [4], the outcome was Active.
For `C=C(C)[C@H]1CCC(=C)[C@@H](O)CCC2=C[C@H]1OC2=O`, the inhibition result in test [1] and in test [2] was “inactive” each time. In test [3], the inhibition result was “Active”.

The values are drawn from ChEMBL document CHEMBL2331229, “Extracellular signal-regulated kinases (ERK) inhibitors from Aristolochia yunnanensis” (J Nat Prod, 2013).
